Among the data in ChEMBL document CHEMBL2331158, “Isocoumarin derivatives and benzofurans from a sponge-derived Penicillium sp. fungus” (2013) are MIC and Activity values, retold here.

≈ marks a conversion by molar mass, not a printed value. Calls of active or inactive are those of the source. Bounds are passed on as bounds.

A word on the MIC: it is the smallest concentration in the dilution series that meets the test's criterion for growth inhibition.

One experiment concerns Staphylococcus. As to the kind of experiment: Antibacterial activity against Staphylococcus albus ATCC 8799 assessed as growth inhibition after 18 hrs by broth dilution method. The experiment is classed as functional. The settings on record: ATCC 8799, 18 h. A digest of the protocol:
(§1)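 Conventional broth dilution assay, run across a panel of nine bacterial strains (Gram-positive and Vibrio species included), with ciprofloxacin as the positive control.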

The subject of the next experiment is Staphylococcus aureus. The experiment in a line: Antibacterial activity against Staphylococcus aureus ATCC 27154 assessed as growth inhibition after 18 hrs by broth dilution method. Type of experiment: functional. The settings on record: ATCC 27154, 18 h. A digest of the protocol: as §1
In general terms: In broth dilution the organism is exposed to a series of concentrations in liquid medium.

Another experiment relates to Bacillus cereus. The experiment in a line: Antibacterial activity against Bacillus cereus ACCC 11077 assessed as growth inhibition after 18 hrs by broth dilution method. The following applies: ACCC 11077, 18 h.
Another experiment concerns K562. The experiment in a line: Cytotoxicity against human K562 cells assessed as cell viability after 6 days by MTT assay. Type of experiment: functional, cell-based. In general terms: Formazan colour is commonly taken as a measure of viable cells.
For a further experiment, the system named is HL-60. The experiment in a line: Cytotoxicity against human HL60 cells assessed as cell viability after 6 days by MTT assay. Type of experiment: functional, cell-based.
The subject of another experiment is A549. The experiment in a line: Cytotoxicity against human A549 cells assessed as cell viability after 6 days by MTT assay. Type of experiment: functional, cell-based.
The next experiment relates to Vibrio parahaemolyticus. The experiment in a line: Antibacterial activity against Vibrio parahaemolyticus ATCC 17802 assessed as growth inhibition after 18 hrs by broth dilution method. Type of experiment: functional. The settings on record: ATCC 17802, 18 h. A digest of the protocol:
as §1

In the case of `CC(O)c1coc(=O)c2c(O)cc(O)c(O)c12` (stereo not given), the MIC with Staphylococcus was above 25 µM; in the experiment with Staphylococcus aureus, 12.5 µM (≈ 2.98 µg/mL); in the experiment with Bacillus cereus, 6.25 µM (≈ 1.49 µg/mL); in the experiment with Vibrio parahaemolyticus, 6.25 µM (≈ 1.49 µg/mL). The outcome in the experiment on K562, in the experiment with HL-60 and in the experiment on A549 was inactive.

On to `COc1cc(O)cc2c(CO)c(C)oc12` [PENICIFURAN A], for which the MIC in the experiment on Staphylococcus stood at 3.13 µM (≈ 0.652 µg/mL); with Staphylococcus aureus it was 25 µM (≈ 5.21 µg/mL); in the experiment with Bacillus cereus, 12.5 µM (≈ 2.6 µg/mL); with Vibrio parahaemolyticus it was 25 µM (≈ 5.21 µg/mL). The result in the experiment with K562, in the experiment with HL-60 and in the experiment on A549 was inactive.

With `O=C(O)c1cn(C2CC2)c2cc(N3CCNCC3)c(F)cc2c1=O` [CIPROFLOXACIN], the MIC with Staphylococcus came out at 0.312 µM (≈ 0.103 µg/mL); in the experiment with Staphylococcus aureus, 0.16 µM (≈ 0.053 µg/mL); in the experiment with Bacillus cereus it was 0.625 µM (≈ 0.207 µg/mL); in the experiment on Vibrio parahaemolyticus it was 0.16 µM (≈ 0.053 µg/mL).

As to `COc1cc(O)cc2c(COC(C)=O)c(C)oc12` [PENICIFURAN B], the MIC was 12.5 µM (≈ 3.13 µg/mL) in the experiment on Staphylococcus, above 25 µM in the experiment on Staphylococcus aureus, above 25 µM in the experiment on Bacillus cereus and above 25 µM with Vibrio parahaemolyticus. The result in the experiment on K562, with HL-60 and in the experiment with A549 was inactive.

Turning to `CC(=O)c1coc2c(O)cc(O)cc12` [PENICIFURAN D], the MIC in the experiment with Staphylococcus is 25 µM (≈ 4.8 µg/mL); in the experiment on Staphylococcus aureus, above 25 µM; in the experiment with Bacillus cereus, 25 µM (≈ 4.8 µg/mL); in the experiment on Vibrio parahaemolyticus it was 25 µM (≈ 4.8 µg/mL). The result with K562, in the experiment with HL-60 and with A549 was inactive.

Take `CC(=O)CCC[C@@H]1Cc2cccc(O)c2C(=O)O1` [ASPERGILLUMARIN A]: the MIC was 12.5 µM (≈ 3.1 µg/mL) in the experiment on Staphylococcus, above 25 µM in the experiment on Staphylococcus aureus, above 25 µM with Bacillus cereus and above 25 µM with Vibrio parahaemolyticus. In addition, the result in the experiment on K562, in the experiment with HL-60 and with A549 was inactive.

Regarding `Cc1oc2c(O)cc(O)cc2c1C=O` [PENICIFURAN C], the MIC in the experiment on Staphylococcus was 25 µM (≈ 4.8 µg/mL); in the experiment with Staphylococcus aureus, 12.5 µM (≈ 2.4 µg/mL); in the experiment on Bacillus cereus it was 12.5 µM (≈ 2.4 µg/mL); in the experiment on Vibrio parahaemolyticus, above 25 µM. Further, the result in the experiment with K562, in the experiment with HL-60 and with A549 was inactive.

`O=c1oc(CO)c(CO)c2cc(O)cc(O)c12` [PENICIMARIN F]: the MIC in the experiment on Staphylococcus was above 25 µM; with Staphylococcus aureus, 12.5 µM (≈ 2.98 µg/mL); in the experiment on Bacillus cereus, above 25 µM; with Vibrio parahaemolyticus, above 25 µM. Moreover, the result in the experiment with K562, in the experiment on HL-60 and in the experiment with A549 was inactive.

In the case of `C[C@H](O)CCC[C@@H]1Cc2cccc(O)c2C(=O)O1` [ASPERGILLUMARIN B], the MIC in the experiment on Staphylococcus was 12.5 µM (≈ 3.13 µg/mL); in the experiment on Staphylococcus aureus, above 25 µM; in the experiment with Bacillus cereus it was above 25 µM; in the experiment with Vibrio parahaemolyticus, above 25 µM. Moreover, the outcome in the experiment on K562, in the experiment on HL-60 and in the experiment with A549 was inactive.
